High-throughput results deposited in PubChem by several laboratories.
A selection: hits, their analogues and other compounds. The true share with any hit is near 1.9%.
Neddyl block: inhibitors of human cullin neddylation; P61081+Q13564; inhibition, % at 25 µM; AID 651699; TR-FRET cullin neddylation, biochemical; 360,000 compounds, 0.58% hits; in the data active = inhibition above about 36%
SR-BI DiI inh: inhibitors of mouse SR-BI mediated HDL lipid uptake; Q61009; ldlA[mSR-BI] CHO cells, DiI-HDL uptake fluorescence, 3 h; inhibition, % at 12.5 µM; 320,000 compounds, 0.96% hits;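 active = mean replicate inhibition of at least 70% and a set share of replicates each scoring 70 or more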;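 also: 0% = median of neutral control wells and 100% = median of positive control wells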
UBC13 polyUb: human UBC13 polyubiquitination inhibition. P61088. UBC13 polyubiquitin chain formation, TR-FRET. 330,000 compounds, 0.47% hits. inhibition, % at 20 µM. AID 485273; in the data active = inhibition above about 45%, passing the limit was not always enough
Target sequence (P61088 whole entry, looked up): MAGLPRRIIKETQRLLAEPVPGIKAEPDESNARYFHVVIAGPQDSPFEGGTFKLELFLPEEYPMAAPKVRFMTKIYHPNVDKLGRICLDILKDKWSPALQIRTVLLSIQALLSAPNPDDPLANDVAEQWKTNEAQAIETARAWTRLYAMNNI
SR-BI uptake up: SR-BI HDL lipid transfer activation. activation, % at 12.5 µM. CHO ldlA[mSR-BI] cells, DiI-HDL uptake fluorescence, 3 h; 100 = double the neutral-control signal. 320,000 compounds, 0.096% hits. AID 504775;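 active = mean replicate activation of at least 60% and every replicate at or above 60%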;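 also: 0% = median plate neutral-control signal and 100% = twice that signal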
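Test system: SR-BI-overexpressing, LDLR-lacking CHO cells; Medium: Ham's F12 with 0.5% BSA, HEPES 25 mM, pH 7.4; Schedule: 3 h, 37 °C; Technique: bottom-read fluorescence, 550/595 nm.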
Starred values were filed as active, the others as inactive; i = inactive; ? = inconclusive; . = no result shown.

SMILES	Neddyl block	SR-BI DiI inh	UBC13 polyUb	SR-BI uptake up
O=C(CCc1nnc2ccc(N3CCC4(CC3)OCCO4)nn12)Nc1ccc(F)cc1	9.7	-5.4	0.3	5.4
Cc1oc2nc(SCC(=O)NC3CCCCC3)nc(N)c2c1C	2.3	-388.5	3.5	388.5*
O=c1[nH]c2ccccc2nc1-c1ccc(Cl)cc1	26.2	7.1	8.0	-7.1
CCNC(=O)C1(C)CCN(Cc2cccc(C(F)(F)F)c2)C1 (stereo not given)	7.3	.	.	.
CN(CC1CCCO1)S(=O)(=O)c1ccc(C(=O)Nc2nnc(-c3ccccc3)o2)cc1 (stereo not given)	12.6	-18.4	-0.7	18.4
CCOC(=O)N1CCC(N2C(=O)c3ccc(C(=O)Nc4ccc(F)cc4F)cc3C2=O)CC1	-22.6	78.5*	-2.6	-78.5
CN(C)CC1(C)Cc2ccsc2C1O (stereo not given)	-3.2	-17.0	.	17.0
COc1cccc(C(=O)NC(=S)Nc2ccccc2N2CCCC2)c1	5.4	85.0*	8.1	-85.0
COc1ccc(/C=N/Nc2nnc(-c3ncc[nH]3)c3ccccc23)cc1	3.5	3.2	-18.3	-3.2
COc1cc(Cl)c(C)cc1NC(=O)CSc1cc(Cl)ccc1Cl	-1.9	82.4*	-21.1	-82.4
Oc1c(C(Nc2cccc(C(F)(F)F)c2)c2cccnc2)ccc2cccnc12 (stereo not given)	40.4*	39.7	1.0	-39.7
C[C@@H]1CN([C@@H](C)CO)C(=O)c2cc(-c3ccccc3F)cnc2O[C@H]1CN(C)Cc1cccc(F)c1	-3.2	.	.	.
Cc1ccc(C(=O)Nc2ccc(F)c(S(=O)(=O)N3CCOCC3)c2)s1	-60.4	34.4	-10.2	-34.4
O=C(O)/C(=C\c1ccc(Br)cc1)NC(=O)c1cccs1	10.4	.	2.3	.
COC(=O)c1sccc1S(=O)(=O)Nc1ccc(C(O)(C(F)(F)F)C(F)(F)F)cc1	-3.3	.	.	.
O=Nc1c(O)ccc2cc(S(=O)(=O)O)ccc12	.	-9.5	.	9.5
COc1cc(Cl)c(C)cc1NC(=O)CNC(=O)Cn1cnc2ccccc2c1=O	-9.7	85.0*	3.2	-85.0
O=C(Nc1ccc(N2CCCC2)cc1)c1cccc(Cl)c1	6.4	86.1*	3.1	-86.1
COc1cc(/C=N/Nc2ccccc2)ccc1O	10.8	4.2	1.4	-4.2
C=CCNC(=S)Nc1sc2c(c1C(=O)OCC)CC(C(C)C)OC2 (stereo not given)	-153.2	73.6*	43.4	-73.6
O=C(N/N=C/c1cc2c(cc1Cl)OCO2)c1cccc(Br)c1	37.7	80.7*	-8.1	-80.7
CCC(=O)N1CCN(c2ccccc2NC(=S)NC(=O)c2cccc([N+](=O)[O-])c2)CC1	-30.6	70.4*	-31.2	-70.4
CN(C)CCCNC(=O)C[C@H]1C[C@H](C(=O)N2CCCCC2)[C@@]2(CCc3ccccc3)c3[nH]c4cc(-c5ccco5)ccc4c3CCN2C1=O	.	-47.3	.	47.3
COc1ccc(C2C3=C(CC(C)(C)CC3=O)Nc3c2c(=O)[nH]c(=O)n3Cc2ccccc2)cc1OC (stereo not given)	44.2*	-20.9	21.2	20.9
COc1ccc(NS(=O)(=O)c2cccc(C(=O)N/N=C/c3ccccc3OC)c2)cc1	-2.5	82.3*	-5.2	-82.3
SMILES	Neddyl block	SR-BI DiI inh	UBC13 polyUb	SR-BI uptake up
O=C1NC(=O)c2c(NC(=O)C3CCCO3)cccc21 (stereo not given)	28.7	-13.5	5.0	13.5
Cc1c(O)ccc2c(-c3ccccc3)cc(=O)oc12	.	.	12.7	.
Cc1cc(Nc2ncc(Cl)cc2Cl)n(-c2ccccc2C)n1	6.9	-7.9	-5.6	7.9
COc1ccc(-n2cc(-c3ccccc3)c3c(N4CC(C)OC(C)C4)ncnc32)cc1 (stereo not given)	33.1	75.9*	-3.0	-75.9
COc1ccc(OC)c(Nc2nc(-c3sc(NC(=O)CC(C)C)nc3C)cs2)c1	-2.1	76.3*	4.6	-76.3
Cc1ccc2sc(NC(=O)c3cccc(N4C(=O)CCC4=O)c3)nc2c1C	31.8	94.4*	23.3	-94.4
Cc1cccnc1CNC(=O)C1(C)CCCN1CC(C)C (stereo not given)	5.9	.	.	.
CCC(C)C(=O)Nc1nc(C)c(-c2csc(Nc3cc(Cl)ccc3OC)n2)s1 (stereo not given)	-18.3	71.7*	-8.8	-71.7
CC(C)c1ccc(C(=O)N2CCCCC2c2cc(C(=O)Nc3ccncc3)no2)cc1 (stereo not given)	-0.2	.	.	.
CCOC(=O)N1CCN(S(=O)(=O)c2ccc(C(=O)NNc3nc4cc(C)cc(C)c4s3)cc2)CC1	16.0	120.8*	-73.6	-120.8
CCOC(=O)C1=C(C)NC(C)=C(C(=O)OCC)C1C(=O)OCC(=O)NCc1ccc(F)cc1	46.8*	15.2	10.1	-15.2
Cc1ccc2nc(NC(=O)c3ccc(N4C(=O)CCC4=O)cc3)sc2c1	-6.7	77.2*	-3.1	-77.2
C/C(=N/NC(=O)CNC(=O)c1ccccn1)c1ccccc1	4.3	9.9	6.9	-9.9
COc1ccc(N(C(=O)c2snc(C(N)=O)c2N)C(C(=O)NCc2ccccc2)c2ccc(O)cc2)cc1OC (stereo not given)	3.8	.	32.5	.
COc1ccc(OC)c(NC(=O)Nc2ccc3[nH]ccc3c2)c1	-10.1	.	?	.
O=C(NC1CCCCC1)C(c1ccnc2ccccc12)n1c(=O)c(-c2ccccc2)nc2ccccc21 (stereo not given)	-69.2	.	.	.
COc1cc(/C=C\C(=O)NCc2ccc3[nH]c(C)cc3c2)cc(OC)c1OC	6.4	75.5*	17.1	-75.5
Oc1ccc2ccccc2c1/C=N/Nc1nnc(-c2ncc[nH]2)c2ccccc12	-4.3	135.6*	-53.5	-135.5
COc1ccc(Cl)cc1Nc1nc(-c2sc(NC(=O)c3ccco3)nc2C)cs1	-26.1	88.6*	-46.2	-88.6
Nc1cc(Cl)ccc1C(=O)OCC(=O)NCc1cccs1	56.2*	-9.3	16.5	9.3
Cc1csc(NC(=O)c2cc(=O)[nH]c3ccc(S(=O)(=O)N4CCOCC4)cc23)n1	57.3*	-15.5	-3.7	15.5
COc1ccc(CC(=O)NNS(=O)(=O)c2ccc([N+](=O)[O-])cc2)cc1OC	-21.8	-61.4	-10.3	61.4*
Cc1ncc(CO)c(/C=N/NC(=O)c2ccc(Br)cc2)c1O	.	.	6.4	.
COc1cc(C(=O)Nc2sc3c(c2C#N)CCN(C(C)=O)C3)cc(OC)c1OC	27.1	78.5*	-13.5	-78.5
CCOc1cccc(CNc2ccc(O)cc2)c1OCc1ccccc1Cl	-11.1	80.9*	3.5	-80.9
O=C(O)c1ccc(N/N=C/c2cc3cc4c(cc3nc2Cl)OCCO4)cc1	37.0*	.	-8.9	.
COc1ccc(NS(=O)(=O)c2cccc(C(=O)N/N=C/c3cn(-c4ccccc4)nc3-c3ccc(OC)cc3)c2)cc1	.	.	2.1	.
O=C(COC(=O)C1CCCCC1)Nc1cccc(Br)c1	-5.3	-63.5	-14.2	63.5*
CCC1Oc2ccccc2N(CC(=O)N2CC(C)CC(C)C2)C1=O (stereo not given)	-3.3	.	.	.
